Data on three compounds can be found in ChEMBL document CHEMBL5653631, “A Potent and Selective ULK1 Inhibitor Suppresses Autophagy and Sensitizes Cancer Cells to Nutrient Stress” (iScience, 2018).

The target of assay [1] is Serine/threonine-protein kinase Chk2 (Homo sapiens) (UniProt O96017). As to the kind of experiment: Inhibition of human recombinant CHK2 at 40 nM in presence of ATP by radiometric assay relative to control.
In assay [2] the target is Insulin receptor (Homo sapiens) (UniProt P06213). As to the kind of experiment: Inhibition of human recombinant INSR at 40 nM in presence of ATP by radiometric assay relative to control.
For assay [3], the target named is Cyclin-dependent kinase 5 (Homo sapiens) (UniProt Q00535). As to the kind of experiment: Inhibition of human recombinant CDK5 at 40 nM related to control ULK1.
Chain of Cyclin-dependent kinase 5 (Homo sapiens) (Q00535 whole entry, looked up): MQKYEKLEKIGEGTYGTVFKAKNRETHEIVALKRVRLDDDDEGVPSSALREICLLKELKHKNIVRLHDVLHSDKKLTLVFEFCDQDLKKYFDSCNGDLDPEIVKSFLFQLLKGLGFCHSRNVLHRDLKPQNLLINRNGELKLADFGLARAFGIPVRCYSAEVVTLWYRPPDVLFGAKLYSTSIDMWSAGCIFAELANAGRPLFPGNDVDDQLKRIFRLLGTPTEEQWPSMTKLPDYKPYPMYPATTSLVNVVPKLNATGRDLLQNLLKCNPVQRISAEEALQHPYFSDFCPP
Assay [4] deals with T1, Receptor-interacting serine/threonine-protein kinase 1 (Homo sapiens) (UniProt Q13546).
T1 sequence (whole entry): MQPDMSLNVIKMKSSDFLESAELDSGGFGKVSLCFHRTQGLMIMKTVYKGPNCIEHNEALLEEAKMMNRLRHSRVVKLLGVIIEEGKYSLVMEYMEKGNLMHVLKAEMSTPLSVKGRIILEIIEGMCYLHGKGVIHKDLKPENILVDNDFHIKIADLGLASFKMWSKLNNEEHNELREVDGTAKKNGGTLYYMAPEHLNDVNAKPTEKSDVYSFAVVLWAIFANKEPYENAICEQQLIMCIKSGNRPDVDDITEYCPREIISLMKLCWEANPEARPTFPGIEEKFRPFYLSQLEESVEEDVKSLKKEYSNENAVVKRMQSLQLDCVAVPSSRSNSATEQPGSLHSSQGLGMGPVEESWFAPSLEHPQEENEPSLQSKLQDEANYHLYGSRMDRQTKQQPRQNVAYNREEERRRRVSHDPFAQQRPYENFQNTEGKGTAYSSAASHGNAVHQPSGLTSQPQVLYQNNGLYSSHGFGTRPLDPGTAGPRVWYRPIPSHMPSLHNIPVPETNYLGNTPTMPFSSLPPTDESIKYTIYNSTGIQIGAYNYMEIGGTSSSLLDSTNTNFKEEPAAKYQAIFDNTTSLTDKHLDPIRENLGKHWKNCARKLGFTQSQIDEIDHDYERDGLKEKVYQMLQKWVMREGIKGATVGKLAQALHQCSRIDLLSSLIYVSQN
As to the kind of experiment: Inhibition of human recombinant RIPK1 at 40 nM related to control ULK1.

The target in assay [5] is Tyrosine-protein kinase SYK (Homo sapiens) (UniProt P43405). As to the kind of experiment: Inhibition of human recombinant SYK at 40 nM related to control ULK1.
Assay [6] has as its target Serine/threonine-protein kinase PAK 3 (Homo sapiens) (UniProt O75914). As to the kind of experiment: Inhibition of human recombinant PAK3 at 500 nM in presence of ATP by radiometric assay relative to control.
The target of assay [7] is Serine/threonine-protein kinase WNK1 (Homo sapiens) (UniProt Q9H4A3). As to the kind of experiment: Inhibition of human recombinant Wnk1 at 500 nM in presence of ATP by radiometric assay relative to control.
The target in assay [8] is Serine/threonine-protein kinase ATR (Homo sapiens) (UniProt Q13535). As to the kind of experiment: Inhibition of human recombinant ATR at 500 nM related to control ULK1. Put shortly: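 Panel of 327 recombinant human kinases, each assayed in vitro by radiometric activity assay in duplicate at a single inhibitor concentration per compound, chosen with reference to its ULK1 inhibition. Activity remaining was expressed as percent of vehicle control, and percent inhibition was calculated as 100 minus percent activity remaining.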
Chain of Serine/threonine-protein kinase ATR (Homo sapiens) (Q13535 whole entry, looked up): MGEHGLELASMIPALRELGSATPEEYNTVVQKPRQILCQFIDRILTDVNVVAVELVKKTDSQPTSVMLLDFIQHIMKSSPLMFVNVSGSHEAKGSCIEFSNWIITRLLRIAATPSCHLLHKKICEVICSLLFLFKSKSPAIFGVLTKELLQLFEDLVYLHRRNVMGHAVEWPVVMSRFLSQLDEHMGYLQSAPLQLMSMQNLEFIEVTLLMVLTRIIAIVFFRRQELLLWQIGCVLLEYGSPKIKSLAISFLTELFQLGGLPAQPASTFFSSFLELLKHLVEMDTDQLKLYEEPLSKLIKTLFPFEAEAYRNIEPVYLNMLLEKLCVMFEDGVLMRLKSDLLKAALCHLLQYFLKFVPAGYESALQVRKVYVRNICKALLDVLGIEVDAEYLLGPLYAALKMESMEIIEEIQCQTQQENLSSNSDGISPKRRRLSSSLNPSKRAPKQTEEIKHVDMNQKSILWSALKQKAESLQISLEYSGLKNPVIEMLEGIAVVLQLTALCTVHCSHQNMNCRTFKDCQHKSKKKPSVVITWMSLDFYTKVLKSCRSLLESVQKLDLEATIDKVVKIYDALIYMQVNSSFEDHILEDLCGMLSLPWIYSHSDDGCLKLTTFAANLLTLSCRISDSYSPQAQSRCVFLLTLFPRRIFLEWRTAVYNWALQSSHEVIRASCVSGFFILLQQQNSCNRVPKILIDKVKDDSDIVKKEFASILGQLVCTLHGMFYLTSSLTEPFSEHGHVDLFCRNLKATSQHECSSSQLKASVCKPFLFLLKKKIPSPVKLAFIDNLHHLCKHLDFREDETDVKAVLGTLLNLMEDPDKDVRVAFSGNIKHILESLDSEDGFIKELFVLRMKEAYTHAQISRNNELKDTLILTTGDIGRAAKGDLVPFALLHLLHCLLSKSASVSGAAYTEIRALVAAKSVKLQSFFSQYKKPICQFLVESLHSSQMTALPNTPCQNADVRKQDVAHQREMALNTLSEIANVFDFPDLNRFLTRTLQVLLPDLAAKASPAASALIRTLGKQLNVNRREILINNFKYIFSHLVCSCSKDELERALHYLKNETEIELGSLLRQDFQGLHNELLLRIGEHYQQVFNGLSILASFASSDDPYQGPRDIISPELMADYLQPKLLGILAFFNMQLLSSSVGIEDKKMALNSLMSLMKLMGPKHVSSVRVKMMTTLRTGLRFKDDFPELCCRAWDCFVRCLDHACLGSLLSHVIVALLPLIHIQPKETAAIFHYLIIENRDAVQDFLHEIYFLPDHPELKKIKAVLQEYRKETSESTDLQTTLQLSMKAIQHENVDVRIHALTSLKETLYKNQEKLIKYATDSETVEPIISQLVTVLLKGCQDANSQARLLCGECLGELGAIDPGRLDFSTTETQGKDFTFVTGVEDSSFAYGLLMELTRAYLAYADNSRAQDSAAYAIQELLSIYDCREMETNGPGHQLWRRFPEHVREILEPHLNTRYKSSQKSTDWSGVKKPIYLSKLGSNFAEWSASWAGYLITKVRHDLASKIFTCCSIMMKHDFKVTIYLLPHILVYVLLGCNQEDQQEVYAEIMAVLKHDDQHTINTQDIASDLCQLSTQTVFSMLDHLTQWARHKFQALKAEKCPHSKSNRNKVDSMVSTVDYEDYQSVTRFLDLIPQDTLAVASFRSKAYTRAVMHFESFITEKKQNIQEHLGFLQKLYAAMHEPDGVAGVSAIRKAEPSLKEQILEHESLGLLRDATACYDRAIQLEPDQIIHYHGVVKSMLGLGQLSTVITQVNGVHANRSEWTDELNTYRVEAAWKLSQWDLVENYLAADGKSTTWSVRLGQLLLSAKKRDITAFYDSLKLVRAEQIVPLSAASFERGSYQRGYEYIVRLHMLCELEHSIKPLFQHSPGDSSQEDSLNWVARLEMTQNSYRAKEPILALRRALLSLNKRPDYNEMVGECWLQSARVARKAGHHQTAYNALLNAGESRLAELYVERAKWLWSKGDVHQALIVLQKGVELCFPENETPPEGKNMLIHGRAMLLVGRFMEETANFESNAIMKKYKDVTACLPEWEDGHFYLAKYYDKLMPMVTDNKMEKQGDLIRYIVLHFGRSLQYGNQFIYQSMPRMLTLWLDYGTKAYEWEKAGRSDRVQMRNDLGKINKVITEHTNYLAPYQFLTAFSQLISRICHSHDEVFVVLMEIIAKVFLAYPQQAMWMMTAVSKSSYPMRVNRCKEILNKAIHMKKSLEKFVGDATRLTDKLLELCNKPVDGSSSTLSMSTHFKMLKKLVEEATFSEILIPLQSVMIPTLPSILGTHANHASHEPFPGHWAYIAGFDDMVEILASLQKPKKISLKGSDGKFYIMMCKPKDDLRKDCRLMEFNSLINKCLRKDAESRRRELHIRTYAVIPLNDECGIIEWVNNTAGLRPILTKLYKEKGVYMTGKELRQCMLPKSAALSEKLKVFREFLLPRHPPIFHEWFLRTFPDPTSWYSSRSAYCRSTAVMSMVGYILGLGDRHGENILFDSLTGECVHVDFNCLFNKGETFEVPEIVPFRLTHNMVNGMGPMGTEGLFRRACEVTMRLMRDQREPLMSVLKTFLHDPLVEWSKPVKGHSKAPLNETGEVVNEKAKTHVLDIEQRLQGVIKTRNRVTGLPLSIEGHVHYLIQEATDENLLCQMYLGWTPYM

Assay [9] has as its target Dual specificity tyrosine-phosphorylation-regulated kinase 1B (Homo sapiens) (UniProt Q9Y463). As to the kind of experiment: Inhibition of human recombinant DYRK1B at 500 nM related to control ULK1.
The target of assay [10] is Cyclin-dependent kinase 6 (Homo sapiens) (UniProt Q00534). As to the kind of experiment: Inhibition of human recombinant CDK6 at 15 nM in presence of ATP by radiometric assay relative to control.
Chain of Cyclin-dependent kinase 6 (Homo sapiens) (Q00534 whole entry): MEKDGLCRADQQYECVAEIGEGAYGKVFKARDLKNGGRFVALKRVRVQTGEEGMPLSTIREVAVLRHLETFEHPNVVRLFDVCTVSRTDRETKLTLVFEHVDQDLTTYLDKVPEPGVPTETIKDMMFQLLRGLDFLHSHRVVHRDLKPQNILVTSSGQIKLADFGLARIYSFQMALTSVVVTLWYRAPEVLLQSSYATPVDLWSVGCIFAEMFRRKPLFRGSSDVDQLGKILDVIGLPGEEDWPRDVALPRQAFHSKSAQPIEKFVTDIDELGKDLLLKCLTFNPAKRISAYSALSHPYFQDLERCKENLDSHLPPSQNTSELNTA
In assay [11] the target is Serine/threonine-protein kinase PAK 5 (Homo sapiens) (UniProt Q9P286). As to the kind of experiment: Inhibition of human recombinant PAK5 at 15 nM in presence of ATP by radiometric assay relative to control.
Chain of Serine/threonine-protein kinase PAK 5 (Homo sapiens) (Q9P286 whole entry, looked up): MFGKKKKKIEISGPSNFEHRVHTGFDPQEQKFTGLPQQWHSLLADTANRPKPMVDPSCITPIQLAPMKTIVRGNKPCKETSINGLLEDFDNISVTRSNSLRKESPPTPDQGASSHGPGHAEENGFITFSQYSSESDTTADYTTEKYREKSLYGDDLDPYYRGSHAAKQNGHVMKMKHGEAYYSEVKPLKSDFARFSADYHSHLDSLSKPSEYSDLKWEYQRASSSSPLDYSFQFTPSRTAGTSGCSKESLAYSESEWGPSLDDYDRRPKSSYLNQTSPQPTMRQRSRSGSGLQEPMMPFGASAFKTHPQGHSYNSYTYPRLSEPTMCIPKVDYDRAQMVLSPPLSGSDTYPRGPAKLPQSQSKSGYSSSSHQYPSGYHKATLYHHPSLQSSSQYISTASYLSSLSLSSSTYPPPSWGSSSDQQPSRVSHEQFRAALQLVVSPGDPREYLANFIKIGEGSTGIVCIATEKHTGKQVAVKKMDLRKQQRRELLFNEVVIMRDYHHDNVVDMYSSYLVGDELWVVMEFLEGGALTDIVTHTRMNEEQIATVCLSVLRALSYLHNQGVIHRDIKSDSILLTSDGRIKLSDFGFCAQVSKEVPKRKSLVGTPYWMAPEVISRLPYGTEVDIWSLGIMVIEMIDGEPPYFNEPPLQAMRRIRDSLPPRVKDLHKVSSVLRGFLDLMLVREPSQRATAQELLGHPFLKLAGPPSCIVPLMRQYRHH
The target of assay [12] is T2, Serine/threonine-protein kinase Sgk1 (Homo sapiens) (UniProt O00141).
T2 sequence (whole entry): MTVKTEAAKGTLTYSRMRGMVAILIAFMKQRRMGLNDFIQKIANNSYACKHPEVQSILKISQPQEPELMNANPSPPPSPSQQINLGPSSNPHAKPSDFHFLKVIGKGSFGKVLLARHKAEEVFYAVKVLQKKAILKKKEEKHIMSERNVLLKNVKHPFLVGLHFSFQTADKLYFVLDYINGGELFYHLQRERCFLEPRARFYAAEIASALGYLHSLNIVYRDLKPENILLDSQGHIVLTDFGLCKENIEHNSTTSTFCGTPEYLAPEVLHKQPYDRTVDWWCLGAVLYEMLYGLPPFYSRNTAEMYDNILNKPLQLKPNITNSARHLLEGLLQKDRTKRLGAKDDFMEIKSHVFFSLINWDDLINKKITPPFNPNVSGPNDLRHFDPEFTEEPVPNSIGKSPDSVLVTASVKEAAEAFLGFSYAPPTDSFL
As to the kind of experiment: Inhibition of human recombinant SGK1 at 15 nM in presence of ATP by radiometric assay relative to control.

In assay [13] the target is Mitogen-activated protein kinase kinase kinase 20 (Homo sapiens) (UniProt Q9NYL2). As to the kind of experiment: Inhibition of human recombinant ZAK at 15 nM in presence of ATP by radiometric assay relative to control.
Assay [14] deals with Cyclin-dependent kinase-like 1 (Homo sapiens) (UniProt Q00532). As to the kind of experiment: Inhibition of human recombinant CDKL1 at 15 nM related to control ULK1.
Chain of Cyclin-dependent kinase-like 1 (Homo sapiens) (Q00532 whole entry): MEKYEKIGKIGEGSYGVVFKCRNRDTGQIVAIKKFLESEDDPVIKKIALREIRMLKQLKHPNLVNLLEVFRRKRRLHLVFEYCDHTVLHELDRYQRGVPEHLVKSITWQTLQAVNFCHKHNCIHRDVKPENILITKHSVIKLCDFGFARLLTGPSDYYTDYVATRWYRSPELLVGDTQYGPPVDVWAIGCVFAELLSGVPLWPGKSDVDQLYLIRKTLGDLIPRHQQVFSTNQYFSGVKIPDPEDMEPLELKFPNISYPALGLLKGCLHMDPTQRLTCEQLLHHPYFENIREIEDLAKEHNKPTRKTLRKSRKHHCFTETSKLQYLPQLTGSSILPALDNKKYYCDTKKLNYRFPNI
The target in assay [15] is T3, Serine/threonine-protein kinase Nek11 (Homo sapiens) (UniProt Q8NG66).
T3 sequence (whole entry): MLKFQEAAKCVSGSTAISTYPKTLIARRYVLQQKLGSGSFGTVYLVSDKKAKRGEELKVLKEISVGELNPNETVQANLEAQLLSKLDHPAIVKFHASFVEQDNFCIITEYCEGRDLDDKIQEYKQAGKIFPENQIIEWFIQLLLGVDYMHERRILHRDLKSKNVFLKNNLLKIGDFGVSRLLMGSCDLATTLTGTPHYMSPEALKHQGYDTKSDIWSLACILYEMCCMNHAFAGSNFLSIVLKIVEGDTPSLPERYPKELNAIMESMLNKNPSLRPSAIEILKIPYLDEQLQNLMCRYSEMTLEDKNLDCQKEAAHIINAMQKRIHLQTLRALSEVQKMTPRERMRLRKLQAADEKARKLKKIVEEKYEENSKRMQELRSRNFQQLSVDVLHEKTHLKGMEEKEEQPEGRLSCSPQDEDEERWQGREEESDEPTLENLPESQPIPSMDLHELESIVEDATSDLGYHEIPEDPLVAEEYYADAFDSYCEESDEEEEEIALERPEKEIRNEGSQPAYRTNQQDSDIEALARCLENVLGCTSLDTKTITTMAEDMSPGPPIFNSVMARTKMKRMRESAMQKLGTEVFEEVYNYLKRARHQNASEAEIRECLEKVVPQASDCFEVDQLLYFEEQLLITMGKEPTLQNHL
As to the kind of experiment: Inhibition of human recombinant NEK11 at 15 nM related to control ULK1.

For assay [16], the target named is Serine/threonine-protein kinase 32C (Homo sapiens) (UniProt Q86UX6). As to the kind of experiment: Inhibition of human recombinant YANK3 at 15 nM related to control ULK1.

Chain of Serine/threonine-protein kinase Chk2 (Homo sapiens) (O96017 whole entry): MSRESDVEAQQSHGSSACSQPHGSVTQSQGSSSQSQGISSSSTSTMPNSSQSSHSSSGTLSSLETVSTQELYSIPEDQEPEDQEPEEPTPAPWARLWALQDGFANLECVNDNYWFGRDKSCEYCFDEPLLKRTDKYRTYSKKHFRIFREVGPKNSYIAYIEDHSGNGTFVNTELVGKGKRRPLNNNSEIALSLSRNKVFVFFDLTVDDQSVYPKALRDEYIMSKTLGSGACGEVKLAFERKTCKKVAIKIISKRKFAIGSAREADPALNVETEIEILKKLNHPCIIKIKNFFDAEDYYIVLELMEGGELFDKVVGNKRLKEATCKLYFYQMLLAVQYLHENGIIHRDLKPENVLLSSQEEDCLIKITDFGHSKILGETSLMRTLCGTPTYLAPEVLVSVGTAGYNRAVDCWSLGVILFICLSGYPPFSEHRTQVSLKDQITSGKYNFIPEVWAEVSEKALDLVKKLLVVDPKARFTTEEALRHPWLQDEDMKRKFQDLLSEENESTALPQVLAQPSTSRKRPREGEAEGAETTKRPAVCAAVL

Take `O=C(N[C@@H](C1CC1)C(F)(F)F)c1cc(-c2cnn3cc(-c4ccc(F)cc4)cnc23)cs1`: the inhibition in [1] and in [2] was 0% throughout. Also, the fold change (FC) in assay [3] worked out at 0.64; in assay [4], 0.03; in assay [5] it was 0.

Take `CNC(=O)c1ccccc1Oc1nc(Nc2cc(OC)c(OC)c(OC)c2)ncc1Br`: the inhibition in [6] amounted to 9%; in assay [7] it was 0%. Besides, the fold change (FC) in assay [8] and in [9] was 0 each time.

For the compound `CC(C)[C@H](NC(=O)c1cc(-c2cnn3cc(-c4ccc(OCCN5CCCCC5)cc4)cnc23)cs1)C(F)(F)F`, the inhibition in assay [10] was found to be 8%; in assay [11] it was 0%; in assay [12], 4%; in assay [13] it was 26%. Also, the fold change (FC) in assay [14] turned out to be 0.27; in assay [15], 0; in assay [16] it was 0.03.

What is called inhibition is the percentage by which the read-out fell short of the control.
